Source: ChEMBL document CHEMBL1123670, “Inhibitors of cyclic AMP phosphodiesterase. 2. Structural variations of N-cyclohexyl-N-methyl-4-[(1,2,3,5-tetrahydro- 2-oxoimidazo[2,1-b]quinazolin-7-yl)-oxy]butyramide (RS-82856)” (J Med Chem, 1987)

Key:
[1] = molecular target: T1, Phosphodiesterase; PDE3 & PDE4 (Homo sapiens) (UniProt P27815+Q14432+Q08499+Q07343+Q13370+Q08493); experiment: In vivo inhibition of cyclic AMP phosphodiesterase from dog heart
Procedure, shortened: (§1)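 Cyclic AMP phosphodiesterase prepared from human platelets (IC50, nM) or from rat or dog heart tissue (IC25, nM). Each agent tested at five inhibitor concentrations in triplicate. IC50/IC25 read graphically from the dose-response curve.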

[2] = molecular target: T2, Phosphodiesterase 3 (Homo sapiens, UniProt Q14432+Q13370); experiment: In vitro inhibition of cyclic AMP phosphodiesterase from human platelets
[3] = organism: Homo sapiens; experiment: Inhibition of ADP-induced platelet aggregation at 100 uM concentration; assay type: functional
[4] = In vivo inhibition of cyclic AMP phosphodiesterase from rat heart; settings: in the assay text read “In vitro” for “In vivo”; procedure, shortened: as §1
[5] = organism: Homo sapiens; experiment: Ratio of IC50 of inhibition of platelet aggregation to IC50 of inhibition of platelet PDE; assay type: functional
Procedure, shortened: (§2)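 Efficacy index is the IC50 for inhibition of ADP-induced platelet aggregation divided by the IC50 for human platelet PDE inhibition. Both IC50s come from graphical dose-response curves (five concentrations, triplicate).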

[6] = molecular target: T2, Phosphodiesterase 3; experiment: Inhibition of human platelet cAMP phosphodiesterase at 10e-4 M
[7] = molecular target: T2, Phosphodiesterase 3; experiment: Inhibition of human platelet cAMP phosphodiesterase, 20% inhibition at E-4M
[8] = Inhibition of ADP-induced platelet aggregation; assay type: functional
Procedure, shortened: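 ADP-induced platelet aggregation. Read-out is the rate of change in percentage transmission of the primary aggregation phase after 5 min incubation. Each agent tested at five concentrations in triplicate, with experiments repeated at least twice using platelets from different donors. IC50 (μM) determined graphically.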

[9] = organism: Homo sapiens; experiment: Ratio of IC50 of inhibition of platelet aggregation to IC50 of inhibition of platelet PDE (Efficacy index); assay type: functional; procedure, shortened: as §2
[10] = molecular target: T2, Phosphodiesterase 3; experiment: Inhibition of human platelet cAMP phosphodiesterase; procedure, shortened: as §1
[11] = molecular target: T1, Phosphodiesterase; PDE3 & PDE4 (Homo sapiens); experiment: Inhibition of canine cardiac cAMP phosphodiesterase; assay type: protein assay; settings: Canis lupus familiaris; target entry is the homologue from another species; procedure, shortened: as §1
[12] = Canis lupus familiaris; target entry is the homologue from another species; in the assay text read “In vitro” for “In vivo”
[13] = Canis lupus familiaris; in the assay text read “In vitro” for “In vivo”; target entry is the homologue from another species

| Compound | IC50 [2] | IC50 [3] | IC25 [4] | IC50 [8] | Ratio [9] | also measured |
| --- | --- | --- | --- | --- | --- | --- |
| O=C(O)CCCOc1ccc2c(c1)CN1CC(=O)NC1=N2 | 280 nM | Not Active | – | – | – | IC25 [1, 12]: 130 nM |
| CNC(=O)CCCOc1ccc2c(c1)CN1CC(=O)NC1=N2 | 1600 nM | Not Active | – | – | – | IC25 [1, 12]: 1300 nM |
| CN1C(=O)CN2Cc3cc(OCCCC(=O)N(C)C4CCCCC4)ccc3N=C21 | 76000 nM | Not Active | – | – | – | IC25 [1, 13]: 39000 nM |
| COC1=NC2=Nc3ccc(OCCCC(=O)N(C)C4CCCCC4)cc3CN2C1 | 9600 nM | Not Active | – | – | – | IC25 [1, 12]: 2700 nM |
| CN(C(=O)CCCOc1ccc2nc3n(c(=O)c2c1)CC(=O)N3)C1CCCCC1 | 5400 nM | Not Active | 2900 nM | – | – | – |
| CN(C(=O)CCCOc1ccc2c(c1)CN1C(=N2)NC(=O)[C@@H]1Cc1ccccc1)C1CCCCC1 | > 10000 nM | Not Active | – | – | – | IC25 [1, 12]: > 10000 nM |
| CN(C(=O)CCCOc1ccc2c(c1)CN1C(=N2)NC(=O)[C@H]1c1ccccc1)C1CCCCC1 | 3300 nM | Not Active | – | – | – | IC25 [1, 12]: 3300 nM |
| COc1ccc(C(=O)N2CCN(c3ccc4c(c3)CCC(=O)N4)CC2)cc1OC [VESNARINONE] | 6200 nM | – | – | – | – | Ratio [5]: 608 |
| CN(C(=O)CCCOc1ccc2c(c1)CN1NC(=O)NC1=N2)C1CCCCC1 | 500 nM | Not Active | – | – | – | IC25 [1, 13]: 180 nM |
| CN(C(=O)CCCOc1ccc2c(c1)CN1C(=N2)NC(=O)[C@H]1Cc1ccccc1)C1CCCCC1 | > 10000 nM | Not Active | – | – | – | IC25 [1, 12]: > 10000 nM |
| CN(C(=O)CCCOc1ccc2nc3n(c(=O)c2c1)CCN3)C1CCCCC1 | 25000 nM | Not Active | 3700 nM | – | – | – |
| CN(C(=O)CCCOc1ccc2c(c1)CN1CCNC1=N2)C1CCCCC1 | 27000 nM | Not Active | – | – | – | IC25 [1, 13]: 21000 nM |
| CC(C)[C@H]1C(=O)NC2=Nc3ccc(OCCCC(=O)N(C)C4CCCCC4)cc3CN21 | > 10000 nM | Not Active | – | – | – | IC25 [1, 13]: 6400 nM |
| CN(C(=O)CCCOc1cccc2c1NC1=NC(=O)CN1C2)C1CCCCC1 | – | Not Active | – | – | – | IC25 [1, 13]: 1600 nM; inhibition [6]: 20%; IC50 [7]: > 100000 nM |
| O=C1CN2Cc3cc(OCCCC(=O)N4CCCC5CCCCC54)ccc3N=C2N1 (stereo unspecified) | 13.5 nM | – | 200 nM | 880 nM | 65 | – |
| CN(C(=O)CCCOc1ccc2c(c1)CN1C(=N2)NC(=O)[C@@H]1c1ccccc1)C1CCCCC1 | 3800 nM | Not Active | – | – | – | IC25 [1, 12]: 4200 nM |
| CN(C(=O)CCC[S+]([O-])c1ccc2c(c1)CN1CC(=O)NC1=N2)C1CCCCC1 (stereo unspecified) | 1700 nM | Not Active | – | – | – | IC25 [1, 13]: 6200 nM |
| O=C1CN2Cc3cc(OCCCC(=O)N(CCO)C4CCCCC4)ccc3N=C2N1 | 12.5 nM | – | 70 nM | 2850 nM | 228 | – |
| CC(C)[C@@H]1C(=O)NC2=Nc3ccc(OCCCC(=O)N(C)C4CCCCC4)cc3CN21 | 10000 nM | Not Active | – | – | – | IC25 [1, 12]: 6000 nM |
| CN(Cc1ccccc1)C(=O)CCCOc1ccc2c(c1)CN1CC(=O)NC1=N2 | 26 nM | – | 240 nM | 980 nM | 38 | – |
| CN(C(=O)CCCCOc1ccc2c(c1)CN1CC(=O)NC1=N2)C1CCCCC1 | 4.6 nM | – | 22 nM | 860 nM | 187 | – |
| O=C1CN2Cc3cc(OCCCC(=O)N4CCOCC4)ccc3N=C2N1 | 1600 nM | – | 7000 nM | 53000 nM | 33 | – |
| O=C1CN2Cc3cc(OCCCC(=O)N4CCCC4)ccc3N=C2N1 | 340 nM | – | 1700 nM | 82000 nM | 241 | – |
| CN(C(=O)CCCOc1ccc2c(c1)CN1CC(=O)NC1=N2)c1ccccc1 | 26 nM | – | 350 nM | 390 nM | 15 | – |
| CN(C(=O)CCCOc1ccc2c(c1)CN1CC(=O)NC1=N2)C1CCCCC1 [LIXAZINONE] | – | – | – | 110 nM | 10.8 | IC50 [10]: 10.2 nM; IC25 [11]: 4.1 nM |
| CN(C(=O)CCCCCCOc1ccc2c(c1)CN1CC(=O)NC1=N2)C1CCCCC1 | 16 nM | – | 45 nM | 4600 nM | 287 | – |
| O=C1CN2Cc3cc(OCCCC(=O)N4CCCc5ccccc54)ccc3N=C2N1 | 10 nM | – | 160 nM | 1050 nM | 105 | – |
